Results taken from ChEMBL document CHEMBL1154374, “Lipophilic 2,5-disubstituted pyrroles from the marine sponge Mycale sp. inhibit mitochondrial respiration and HIF-1 activation” (J Nat Prod, 2009).
Active and inactive are the calls of the source. The rule behind the calls is not given here.

Experiments:
[1] = biological target: T1, Hypoxia inducible factors; HIF-1-alpha, HIF-2-alpha (Homo sapiens, UniProt Q16665+Q99814); experiment: Inhibition of hypoxia-induced HIF1 activation in human T47D cells at 30 uM by pTK-HRE3-luciferase reporter gene assay; type: cell-based
How it was run: (§1)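 T47D HIF-1 luciferase reporter under hypoxia (1% O2). Compounds supplied as 4 mM isopropanol stocks, final solvent under 0.75%. % inhibition = (1 − treated/induced light output) × 100. Concentration-response, one experiment in triplicate, mean ± SD.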

[2] = biological target: T1, Hypoxia inducible factors; HIF-1-alpha, HIF-2-alpha; experiment: Inhibition of hypoxia-induced HIF1 activation in human T47D cells by pTK-HRE3-luciferase reporter gene assay; type: cell-based; how it was run: as §1
[3] = biological target: T1, Hypoxia inducible factors; HIF-1-alpha, HIF-2-alpha; experiment: Inhibition of 1,10-phenanthroline-induced HIF1 activation in human T47D cells at 10 uM by pTK-HRE3-luciferase reporter gene assay; type: cell-based
How it was run: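 T47D HIF-1 luciferase reporter; activation induced with 1,10-phenanthroline (10 μM). Compounds supplied as 4 mM isopropanol stocks, final solvent under 0.75%. % inhibition = (1 − treated/induced light output) × 100. Concentration-response, one experiment in triplicate, mean ± SD.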

T47D [4] = experiment: (§2) Inhibition of electron transport protein complex 1 in human T47D cells assessed as decrease in oxygen consumption by mitochondrial respiration assay; type: cell-based
How it was run: (§3)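 Oxygen consumption of intact T47D cells measured by an adapted isolated-mitochondria respiration method. Compounds tested at 1, 3, 10 and 30 μM. Three independent experiments, mean ± SD. One-way ANOVA with Bonferroni post hoc, p < 0.05.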

[5] = as §2; type: cell-based; how it was run: as §3
T47D [6] = experiment: Inhibition of electron transport protein complex 3 in human T47D cells assessed as decrease in oxygen consumption at 10 uM in presence of succinate by mitochondrial respiration assay; type: cell-based
How it was run: (§4)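 Digitonin-permeabilized T47D cells, O2 consumption. Malate/pyruvate starts complex I respiration. Rotenone, then succinate (complex II substrate), then antimycin A, then TMPD/ascorbate (complex IV substrates) added sequentially. Rotenone and antimycin A from ethanol stocks, final 1 μM.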

T47D [7] = experiment: Inhibition of electron transport protein complex 4 in human T47D cells assessed as decrease in oxygen consumption at 10 uM in presence of succinate by mitochondrial respiration assay; type: cell-based; how it was run: as §4
T47D [8] = experiment: Inhibition of electron transport protein complex 2 in human T47D cells assessed as decrease in oxygen consumption at 10 uM in presence of succinate by mitochondrial respiration assay; type: cell-based; how it was run: as §4
T47D [9] = experiment: Inhibition of hypoxia-induced increase in VEGF production in human T47D cells at 30 uM after 16 hrs by ELISA; type: functional
How it was run: (§5)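 T47D cells held at 1% O2 for 16 h with compound at 10 or 30 μM. Secreted VEGF in conditioned medium measured by ELISA and normalized to total cell-lysate protein (micro BCA). One experiment in triplicate, mean ± SD. Compared with one-way ANOVA and Bonferroni post hoc.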

T47D [10] = experiment: Inhibition of electron transport protein complex 1 in human T47D cells assessed as decrease in oxygen consumption at 10 uM by mitochondrial respiration assay; type: cell-based; how it was run: as §4
T47D [11] = experiment: Inhibition of hypoxia-induced increase in VEGF production in human T47D cells at 10 uM after 16 hrs by ELISA; type: functional, cell-based; how it was run: as §5

Structure (SMILES)	inhibition [1] [%]	IC50 [2] [µM]	also measured
N#CCCCCCCCCCCCCC/C=C\CCCCCCc1ccc(C=O)[nH]1	< 50	–	–
CC(C)CCCCCCCCC/C=C\CCc1ccc(C=O)[nH]1 [MYCALAZAL 16]	–	20	–
N#CCCCC/C=C\C/C=C\CCCCCCCCCCc1ccc(C=O)[nH]1 [Mycalenitrile-6]	–	7.8	inhibition [3]: inactive; Activity (T47D [4]): Dose-dependent effect; IC50 [5]: < 10 µM; Activity (T47D [6]): inactive; Activity (T47D [7]): inactive; Activity (T47D [8]): inactive; inhibition at 30 µM (T47D [9]): 50%; Activity (T47D [10]): Active
N#CCCCCCC/C=C\CCCCCCCCCCCc1ccc(C=O)[nH]1 [MYCALENITRILE 8]	–	10	inhibition [3]: inactive
CCCCCCCCCCCCCCCc1ccc(C=O)[nH]1	< 50	–	–
CC(C)CCCCCCCCCCCCc1ccc(C=O)[nH]1	–	20	–
N#CCCCC/C=C\C/C=C\CCCCCCCCCCCCCCc1ccc(C=O)[nH]1 [MYCALENITRILE 5]	–	10	inhibition [3]: inactive
CCCCCCCCCCCCCCc1ccc(C=O)[nH]1 [MYCALAZAL 14]	–	20	–
CC/C=C\C/C=C\C/C=C\CCCCCCCc1ccc(C=O)[nH]1	< 50	–	–
CC(C)CCCCCCCCCCCCCc1ccc(C=O)[nH]1	< 50	–	–
N#CCCCCCCCCCCCCCCCCCc1ccc(C=O)[nH]1 [MYCALENITRILE 1]	–	10	inhibition [3]: inactive
N#CCCCCCCCCCCCCCCCCCCCc1ccc(C=O)[nH]1	< 50	–	–
N#CCCCCCCCCCCCCCCCC/C=C\C/C=C\CCc1ccc(C=O)[nH]1	< 50	–	–
N#CCCCC/C=C\C/C=C\CCCCCCCCCCCCc1ccc(C=O)[nH]1 [MYCALENITRILE 7]	–	8.6	inhibition [3]: inactive; Activity (T47D [4]): Dose-dependent effect; IC50 [5]: < 10 µM; Activity (T47D [6]): inactive; Activity (T47D [7]): inactive; Activity (T47D [8]): inactive; inhibition (T47D [11]): inactive; inhibition (T47D [9]): inactive; Activity (T47D [10]): Active
CC/C=C\C/C=C\C/C=C\CCCCCCCCCCCc1ccc(C=O)[nH]1 [MYCALAZAL 3]	–	20	–
N#CCCCCCC/C=C\CCCCCCCCCCCCCc1ccc(C=O)[nH]1	< 50	–	–
CCC/C=C\C/C=C\CCCCCCCCCc1ccc(C=O)[nH]1 [MYCALAZAL 18]	–	20	–
CC/C=C\C/C=C\C/C=C\CCCCCCCCCc1ccc(C=O)[nH]1 [MYCALAZAL 20]	–	20	–
N#CCCCCCCCCCCCCCCCCCCc1ccc(C=O)[nH]1	< 50	–	–
CC(C)CCCCC/C=C\CCCCCCc1ccc(C=O)[nH]1 [MYCALAZAL 17]	–	20	–
CCCCCCCCCCCCCCCCc1ccc(C=O)[nH]1	< 50	–	–
N#CCCCCCCCCCCCCCC/C=C\CCCCCCc1ccc(C=O)[nH]1	< 50	–	–
N#CCCCCCC/C=C\CCCCCCCCCCCCCCCc1ccc(C=O)[nH]1 [MYCALENITRILE 10]	< 50	–	IC50 [5]: > 30 µM
CCCCCC/C=C\CCCCCCCCCc1ccc(C=O)[nH]1	< 50	–	–
N#CCCCCCCCCCCCCCCCCCCCCc1ccc(C=O)[nH]1	< 50	–	IC50 [5]: > 30 µM
N#CCCCCCCCCCCCCCCCc1ccc(C=O)[nH]1 [MYCALENITRILE 13]	–	10	inhibition [3]: inactive
